Results on 42 compounds are retold here after ChEMBL document CHEMBL3046158, “Design, synthesis, and fungicidal activity of macrolactones and macrolactams with a sulfonamide side chain” (J Agric Food Chem, 2008).

Values after ≈ are worked out from the molar mass of the structure shown.

This test deals with Rhizoctonia solani. The test can be described thus: Fungicidal activity against Rhizoctonia solani assessed as inhibition of mycelium growth by mycelium growth rate test. The class given is functional, organism-based. In short, it runs like this:
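Mycelial growth rate test on Rhizoctonia solani. Inhibition rates measured at 100, 50, 25, 12.5 and 6.25 µg/mL.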
`CC1CCC(NS(=O)(=O)c2ccccc2)CCCCCCCCCCC(=O)O1` (configuration not stated): the EC50 turned out to be 51.3 µg/mL (≈ 125 µM). On to `CC1CCC(NS(=O)(=O)c2ccccc2[N+](=O)[O-])CCCCCCCCCCC(=O)O1` (configuration not stated), for which the EC50 worked out at 93.3 µg/mL (≈ 205 µM). For `O=C1CCCCCCCCCCCN1CCNS(=O)(=O)c1cccc([N+](=O)[O-])c1` the value was 10.7 µg/mL (≈ 25.1 µM). On to `O=C1CCCCCCCCCCC(NS(=O)(=O)c2ccc(Cl)cc2)CCCO1` (configuration not stated), for which the 50% effective concentration (EC50) came out at 3.3 µg/mL (≈ 7.67 µM). For `CC1CCC(NS(=O)(=O)c2cccs2)CCCCCCCCCCC(=O)O1` (configuration not stated) the value was 20.3 µg/mL (≈ 48.8 µM); for `Cc1ccc(S(=O)(=O)NC2CCCCCCCCCCC(=O)NCCC2)cc1` (configuration not stated), 13.4 µg/mL (≈ 32.8 µM); for `O=C1CCCCCCCCCCCN1CCNS(=O)(=O)c1ccc(Cl)cc1`, 18.7 µg/mL (≈ 45.1 µM). For `Cc1ccc(S(=O)(=O)NCCN2CCCCCCCCCCCC2=O)cc1` the value was 8.8 µg/mL (≈ 22.3 µM); for `COC(=O)c1ccccc1S(=O)(=O)NC1CCCCCCCCCCC(=O)OCCC1` (configuration not stated), 20.9 µg/mL (≈ 46.1 µM); for `O=C1CCCCCCCCCCC(NS(=O)(=O)c2cccs2)CCCN1` (configuration not stated), 18.3 µg/mL (≈ 45.7 µM). For `O=C1CCCCCCCCCCC(NS(=O)(=O)c2ccccc2)CCCN1` (configuration not stated) the value was 55.3 µg/mL (≈ 140 µM); for `CC1CCC(NS(=O)(=O)c2cc(Cl)ccc2Cl)CCCCCCCCCCC(=O)O1` (configuration not stated), 30 µg/mL (≈ 62.7 µM); for `O=C1CCCCCCCCCCC(NS(=O)(=O)c2ccc(Cl)cc2)CCCN1` (configuration not stated), 19.6 µg/mL (≈ 45.7 µM).

Take `COC(=O)Nc1nc2ccccc2[nH]1` [CARBENDAZIM]: the EC50 was determined as 1.5 µg/mL (≈ 7.85 µM).

With `O=C1CCCCCCCCCCC(NS(=O)(=O)c2cc(Cl)ccc2Cl)CCCO1` (configuration not stated), the EC50 was determined as 28.4 µg/mL (≈ 61.1 µM).

On to `O=C1CCCCCCCCCCC(NS(=O)(=O)c2cc(Cl)ccc2Cl)CCCN1` (configuration not stated), for which the EC50 turned out to be 30.4 µg/mL (≈ 65.6 µM).

For `Cc1ccc(S(=O)(=O)NC2CCCCCCCCCCC(=O)OCCC2)cc1` (configuration not stated), the EC50 is 3.7 µg/mL (≈ 9.03 µM). With `CC1CCC(NS(C)(=O)=O)CCCCCCCCCCC(=O)O1` (configuration not stated), the EC50 is 56.4 µg/mL (≈ 162 µM). For `CC1CCC(NS(=O)(=O)c2ccccc2Cl)CCCCCCCCCCC(=O)O1` (configuration not stated), the concentration for a half-maximal effect (EC50) was 37.9 µg/mL (≈ 85.4 µM). In the case of `O=C1CCCCCCCCCCC(NS(=O)(=O)c2ccccc2[N+](=O)[O-])CCCN1` (configuration not stated), the EC50 amounted to 21.5 µg/mL (≈ 48.9 µM).

`CC1CCC(NS(=O)(=O)c2ccc(Cl)cc2)CCCCCCCCCCC(=O)O1` (configuration not stated): the EC50 came out at 69.6 µg/mL (≈ 157 µM). For `O=C1CCCCCCCCCCC(NS(=O)(=O)c2ccc(F)cc2)CCCO1` (configuration not stated) the value was 4.5 µg/mL (≈ 10.9 µM).

On to `O=C1CCCCCCCCCCC(NS(=O)(=O)c2cccc([N+](=O)[O-])c2)CCCN1` (configuration not stated), for which the EC50 is 27.6 µg/mL (≈ 62.8 µM).

As to `O=C1CCCCCCCCCCC(NS(=O)(=O)c2ccccc2)CCCO1` (configuration not stated), the EC50 stood at 2.4 µg/mL (≈ 6.07 µM). For `O=C1CCCCCCCCCCC(NS(=O)(=O)c2cccc([N+](=O)[O-])c2)CCCO1` (configuration not stated) the value was 18.7 µg/mL (≈ 42.4 µM); for `O=C1CCCCCCCCCCC(NS(=O)(=O)Cc2ccccc2)CCCN1` (configuration not stated), 8.1 µg/mL (≈ 19.8 µM).

`CS(=O)(=O)NC1CCCCCCCCCCC(=O)NCCC1` (configuration not stated): the concentration giving a half-maximal response (EC50) was determined as 45.1 µg/mL (≈ 136 µM). For `COC(=O)c1ccccc1S(=O)(=O)NC1CCCCCCCCCCC(=O)OC(C)CC1` (configuration not stated) the value was 53.4 µg/mL (≈ 114 µM); for `COC(=O)c1ccccc1S(=O)(=O)NC1CCCCCCCCCCC(=O)NCCC1` (configuration not stated), 12.8 µg/mL (≈ 28.3 µM).

Consider `O=C1CCCCCCCCCCC(NS(=O)(=O)c2ccccc2Cl)CCCN1` (configuration not stated), for which the 50% effective concentration (EC50) is 59.5 µg/mL (≈ 139 µM). For `O=C1CCCCCCCCCCC(NS(=O)(=O)c2ccc(F)cc2)CCCN1` (configuration not stated) the value was 36.7 µg/mL (≈ 89 µM); for `O=C1CCCCCCCCCCC(NS(=O)(=O)c2cccs2)CCCO1` (configuration not stated), 5.1 µg/mL (≈ 12.7 µM); for `O=C1CCCCCCCCCCC(NS(=O)(=O)c2ccccc2[N+](=O)[O-])CCCO1` (configuration not stated), 22.3 µg/mL (≈ 50.6 µM).

For the compound `CC1CCC(NS(=O)(=O)c2ccc(F)cc2)CCCCCCCCCCC(=O)O1` (configuration not stated), the EC50 was 25.1 µg/mL (≈ 58.7 µM).

Turning to `CC1CCC(NS(=O)(=O)Cc2ccccc2)CCCCCCCCCCC(=O)O1` (configuration not stated), the EC50 turned out to be 28.2 µg/mL (≈ 66.6 µM).

As for `CS(=O)(=O)NC1CCCCCCCCCCC(=O)OCCC1` (configuration not stated), the EC50 is 12.2 µg/mL (≈ 36.6 µM). On to `CC1CCC(NS(=O)(=O)c2cccc([N+](=O)[O-])c2)CCCCCCCCCCC(=O)O1` (configuration not stated), for which the EC50 worked out at 86 µg/mL (≈ 189 µM). With `O=C1CCCCCCCCCCCN1CCNS(=O)(=O)c1ccccc1`, the EC50 stood at 11.6 µg/mL (≈ 30.5 µM).

As to `O=C1CCCCCCCCCCCN1CCNS(=O)(=O)c1cc(Cl)ccc1Cl`, the EC50 was 5.3 µg/mL (≈ 11.8 µM). As for `Cc1ccc(S(=O)(=O)NC2CCCCCCCCCCC(=O)OC(C)CC2)cc1` (configuration not stated), the EC50 turned out to be 57 µg/mL (≈ 135 µM).

As to `O=C1CCCCCCCCCCC(NS(=O)(=O)Cc2ccccc2)CCCO1` (configuration not stated), the EC50 was 52.4 µg/mL (≈ 128 µM). Consider `O=C1CCCCCCCCCCC(NS(=O)(=O)c2ccccc2Cl)CCCO1` (configuration not stated), for which the EC50 came out at 25 µg/mL (≈ 58.1 µM).

A word on the EC50: it is the concentration that produces a half-maximal response.
